From ChEMBL document CHEMBL3227917, “Structure-activity relationships of dimeric Catharanthus alkaloids. 2. Experimental antitumor activities of N-substituted deacetylvinblastine amide (vindesine) sulfates” (J Med Chem, 1979)

What was measured:
[1] = Antitumor activity against mouse Gardner lymphosarcoma allografted in C3H mouse assessed as tumor growth inhibition at 0.20 mg/kg, ip administered daily for 8 to 10 days; assay type: functional; settings: route intraperitoneal, read-out: TGI
Outline: (§1)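 Gardner lymphosarcoma in C3H mice; sulfate salts unless noted, given ip daily for 8–10 days, treatment starting 8 days after tumor implantation. Tumor growth inhibition scored as –, 0–25%; +, 26–50%; ++, 51–75%; +++, 76–100%; T, lethal to ≥5 of 10 animals per group. Average of one or more tests.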

Mus musculus [2] = assay: Toxicity in C57BL/6 mouse allografted with mouse B16 cells assessed as animal death at 0.60 mg/kg, ip administered on days 1,5 and 9; assay type: organism-based; set-up: dose 0.6 mg/kg, route intraperitoneal; settings: in vivo, 0.6 mg/kg
Outline: (§2)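 B16 melanoma cells (10⁶ inoculum) implanted ip in C57BL/6 mice; groups of 10. Sulfate salts unless noted, given ip on days 1, 5 and 9. Single test. Survival prolongation is expressed as percent versus controls, with survivors counted on day 60. Toxic means deaths of ≥5 of 10 animals before the first control death.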

Mus musculus [3] = assay: Toxicity in C3H mouse allografted with mouse Gardner lymphosarcoma assessed as lethality at 0.30 mg/kg, ip administered daily for 8 to 10 days; assay type: organism-based; set-up: dose 0.3 mg/kg, route intraperitoneal; settings: in vivo, 0.3 mg/kg
Outline: (§3)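 Tumor-bearing mice given sulfate salts ip daily for 8–10 days; values are the average of one or more tests. Toxic means lethal to ≥5 of 10 animals per group.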

Mus musculus [4] = assay: Toxicity in C57BL/6 mouse allografted with mouse B16 cells assessed as animal death at 0.90 mg/kg, ip administered on days 1,5 and 9; assay type: organism-based; set-up: dose 0.9 mg/kg, route intraperitoneal; settings: in vivo, 0.9 mg/kg; outline: as §2
[5] = Antitumor activity against mouse Gardner lymphosarcoma allografted in C3H mouse assessed as tumor growth inhibition at 0.10 mg/kg, ip administered daily for 8 to 10 days; assay type: functional; settings: route intraperitoneal, read-out: TGI; outline: as §1
B16 [6] = assay: Antitumor activity against mouse B16 cells allografted in C57BL/6 mouse assessed as prolongation of host survival at 0.30 mg/kg, ip administered on days 1,5 and 9; assay type: functional; settings: route intraperitoneal; outline: as §2
Mus musculus [7] = assay: Toxicity in C3H mouse allografted with mouse Gardner lymphosarcoma assessed as lethality at 0.40 mg/kg, ip administered daily for 8 to 10 days; assay type: organism-based; set-up: dose 0.4 mg/kg, route intraperitoneal; settings: in vivo, 0.4 mg/kg; outline: as §3
[8] = Antitumor activity against mouse Gardner lymphosarcoma allografted in C3H mouse assessed as tumor growth inhibition at 0.40 mg/kg, ip administered daily for 8 to 10 days; assay type: functional; settings: route intraperitoneal, read-out: TGI; outline: as §1
[9] = Antitumor activity against mouse Ridgway osteogenic sarcoma allografted in AKR mouse assessed as tumor growth inhibition at 0.40 mg/kg, ip administered daily for 8 to 10 days compound treatment commenced 8 days after tumor implantation; assay type: functional; settings: route intraperitoneal, read-out: TGI
[10] = Antitumor activity against mouse Ridgway osteogenic sarcoma allografted in AKR mouse assessed as tumor growth inhibition at 0.05 mg/kg, ip administered daily for 8 to 10 days compound treatment commenced 8 days after tumor implantation; assay type: functional; settings: route intraperitoneal, read-out: TGI
[11] = Antitumor activity against mouse P1534 cells allografted in DBA2 mouse assessed as tumor growth inhibition at 0.40 mg/kg, ip administered daily for 8 to 10 days; assay type: functional; settings: route intraperitoneal, read-out: TGI
Outline: (§4)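 P1534(J) leukemia implanted sc in DBA2 mice; sulfate salts dosed ip daily for 8–10 days. Growth inhibition scored –, 0–25%; +, 26–50%; ++, 51–75%; +++, 76–100%; T, lethal to ≥5 of 10 animals per group. Average of one or more tests.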

[12] = Antitumor activity against mouse P1534 cells allografted in DBA2 mouse assessed as tumor growth inhibition at 0.20 mg/kg, ip administered daily for 8 to 10 days; assay type: functional; settings: route intraperitoneal, read-out: TGI; outline: as §4
[13] = Antitumor activity against mouse Ridgway osteogenic sarcoma allografted in AKR mouse assessed as tumor growth inhibition at 0.10 mg/kg, ip administered daily for 8 to 10 days compound treatment commenced 8 days after tumor implantation; assay type: functional; settings: route intraperitoneal, read-out: TGI
[14] = Antitumor activity against mouse Ridgway osteogenic sarcoma allografted in AKR mouse assessed as tumor growth inhibition at 0.20 mg/kg, ip administered daily for 8 to 10 days compound treatment commenced 8 days after tumor implantation; assay type: functional; settings: route intraperitoneal, read-out: TGI
[15] = Toxicity in iv dosed mouse assessed as lethality; assay type: organism-based; settings: in vivo
[16] = Antitumor activity against mouse Gardner lymphosarcoma allografted in C3H mouse assessed as tumor growth inhibition at 0.05 mg/kg, ip administered daily for 8 to 10 days; assay type: functional; settings: route intraperitoneal, read-out: TGI; outline: as §1
[17] = Antitumor activity against mouse P1534 cells allografted in DBA2 mouse assessed as tumor growth inhibition at 0.10 mg/kg, ip administered daily for 8 to 10 days; assay type: functional; settings: route intraperitoneal, read-out: TGI; outline: as §4
CHO [18] = assay: Mitotic arrest in CHO cells assessed as increase in cell accumulation at 0.2 ug/ml; assay type: functional, Cricetulus griseus
Outline: (§5)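 Chinese hamster ovary cells in tissue culture, scored for mitotic arrest as increase in cells in mitotic arrest over control: +++, 40–50%; ++, 15–40%; +, 10–15%; ±, 7–10%; –, 3–7%. Cytotoxicity noted separately.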

B16 [19] = assay: Antitumor activity against mouse B16 cells allografted in C57BL/6 mouse assessed as prolongation of host survival at 1.20 mg/kg, ip administered on days 1,5 and 9; assay type: functional; settings: route intraperitoneal; outline: as §2
B16 [20] = assay: Antitumor activity against mouse B16 cells allografted in C57BL/6 mouse assessed as prolongation of host survival at 0.90 mg/kg, ip administered on days 1,5 and 9; assay type: functional; settings: route intraperitoneal; outline: as §2
CHO [21] = assay: Mitotic arrest in CHO cells assessed as increase in cell accumulation at 0.02 ug/ml; assay type: functional, Cricetulus griseus; outline: as §5
B16 [22] = assay: Antitumor activity against mouse B16 cells allografted in C57BL/6 mouse assessed as prolongation of host survival at 0.60 mg/kg, ip administered on days 1,5 and 9; assay type: functional; settings: route intraperitoneal; outline: as §2
CHO [23] = assay: Mitotic arrest in CHO cells assessed as increase in cell accumulation at 0.002 ug/ml; assay type: functional, Cricetulus griseus; outline: as §5

CC[C@]1(O)C[C@H]2CN(CCc3c([nH]c4ccccc34)[C@@](C(=O)OC)(c3cc4c(cc3OC)N(C)[C@H]3[C@@](O)(C(=O)NC5CCSC5=O)[C@H](O)[C@]5(CC)C=CCN6CC[C@]43[C@@H]65)C2)C1.O=S(=O)(O)O (stereo partly specified)
inhibition in vivo at 0.2 mg/kg [1]: 0% | Activity (Mus musculus [2]): Toxic | Activity (Mus musculus [3]): Toxic | Activity (Mus musculus [4]): Toxic | inhibition in vivo at 0.1 mg/kg [5]: 0% | survival at 0.3 mg/kg (B16 [6]): 94% | Activity (Mus musculus [7]): Toxic

CC[C@]1(O)C[C@H]2CN(CCc3c([nH]c4ccccc34)[C@@](C(=O)OC)(c3cc4c(cc3OC)N(C)[C@H]3[C@@](O)(C(=O)NCCCO)[C@H](O)[C@]5(CC)C=CCN6CC[C@]43[C@@H]65)C2)C1
inhibition in vivo at 0.4 mg/kg [8]: 76% | inhibition in vivo at 0.2 mg/kg [1]: 51% | inhibition in vivo at 0.4 mg/kg [9]: 76% | inhibition in vivo at 0.05 mg/kg [10]: 26% | inhibition in vivo at 0.4 mg/kg [11]: 76% | inhibition in vivo at 0.2 mg/kg [12]: 76% | inhibition in vivo at 0.1 mg/kg [13]: 76% | inhibition in vivo at 0.2 mg/kg [14]: 76%

CC[C@]1(O)C[C@H]2CN(CCc3c([nH]c4ccccc34)[C@@](C(=O)OC)(c3cc4c(cc3OC)N(C)[C@H]3[C@@](O)(C(=O)NCCO)[C@H](O)[C@]5(CC)C=CCN6CC[C@]43[C@@H]65)C2)C1.O=S(=O)(O)O
inhibition in vivo at 0.4 mg/kg [8]: 76% | LD50 [15]: 4.4 mg/kg | inhibition in vivo at 0.2 mg/kg [1]: 76% | inhibition in vivo at 0.05 mg/kg [16]: 76% | inhibition in vivo at 0.1 mg/kg [17]: 51% | inhibition in vivo at 0.4 mg/kg [9]: 76% | inhibition in vivo at 0.05 mg/kg [10]: 51% | Activity (CHO [18]): 15% | inhibition in vivo at 0.1 mg/kg [5]: 76% | survival at 1.2 mg/kg (B16 [19]): 93% | survival at 0.9 mg/kg (B16 [20]): 97% | Activity (CHO [21]): 15% | survival at 0.6 mg/kg (B16 [22]): 51% | Activity (CHO [23]): 3% | inhibition in vivo at 0.1 mg/kg [13]: 76% | inhibition in vivo at 0.2 mg/kg [14]: 76%
